# Rows were chosen to be rich in hits. Some 3.1% of all compounds tested hit in one or more screens of this group.
# S100A4 MyoIIA: blocks human S100A4 binding to myosin IIA peptide. S100A4/TAMRA-MyoIIA peptide fluorescence polarization. P26447. inhibition, % at 10.7 µM. 360,000 tested, 0.14% active. AID 652163;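 active = mean inhibition of at least 70% across replicates, with every replicate also reaching that level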
#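 assay system = human S100A4 monomer with TAMRA-labelled myosin IIA peptide | also added = labelled myosin peptide probe, 5 nM | incubation = 5 min between mix addition and reading | control set = DMSO and TFP controls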
# ERAP1 inh: blocks human ERAP1 aminopeptidase activity | Q9NZ08 | recombinant ERAP1, Leu-AMC fluorescence, 60 min | inhibition, % at 10.7 µM | 340,000 tested, 0.15% active | AID 652197;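 active = mean replicate inhibition of at least 30%, or all replicates individually reaching that 30% level; inactive = mean below 30% and not every replicate reaching it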;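 note: 0% = neutral control wells and 100% = L-leucinethiol positive control wells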
# SIRT5 inh: inhibitors of human sirtuin-5 desuccinylase; Q9NXA8; Purified SirT5, succinyl-peptide AMC, trypsin-coupled fluorescence; inhibition, % at 15 µM; 330,000 tested, 1.1% active; in the data active = inhibition above about 15%
# Ecoli rRNA inh: selective bacterial rRNA inhibition in E. coli | GFP signal change (wild-type ribosome), % (test concentration not listed) | AID 720706 | E. coli WT GFP vs humanized-ribosome RFP mutants, fluorescence, 24 h; active compounds read low; DMSO median 0, no signal -100 | 350,000 tested, 1.6% active;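 active = significant combined selectivity score with lowered wild-type GFP, culture density cut under 30%, mutant RFP and density less affected; inactive = any of these conditions unmet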
# CFTR F508del cor: CFTR F508del correction in bronchial cells. AID 720511. activity (quench increase), % at 7.58 µM. 350,000 tested, 0.36% active. CFBE cells, YFP halide quenching; stimulated with forskolin plus potentiator P3; % fluorescence drop versus neutral controls;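 active = mean added fluorescence quench of at least 8% versus neutral control, with both replicates also reaching 8%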;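 note: cells transiently co-express mutant CFTR-F508del with the halide-sensitive YFP; corrector assay measuring rescue of mutant channel to the surface after 24 h compound exposure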
# * = called active by the depositor; nt = no result shown; ! = not confirmed by another sample.
SMILES,S100A4 MyoIIA,ERAP1 inh,SIRT5 inh,Ecoli rRNA inh,CFTR F508del cor
CN(C)[C@@H]1C(=O)C(C(N)=O)=C(O)[C@@]2(O)C(=O)C3=C(O)c4c(O)ccc(Cl)c4[C@@](C)(O)[C@H]3C[C@@H]12,-7,1,3,-43,-1
CCCC(=O)NC(Oc1ccccc1Cl)C(Cl)(Cl)Cl (stereo not drawn),-4,-1,-1,-20*,0
CCCCCCC(=O)c1c(O)n(-c2ccccc2OC)c(=O)[nH]c1=O (tested in a mixture with another compound),-2,nt,0,-27,-1
O=Cc1c(C(=O)O)n(Cc2ccccc2Cl)c2ccccc12,-30,5,2,5,-2
COc1nc(C)nc(NC(=O)NS(=O)(=O)c2ccccc2Cl)n1,4,0,-11,nt,14*
C=Cc1ccc(Cn2c(C(=O)O)c(C=O)c3ccccc32)cc1,-15,4,17*,-18,-1
C/C=C1\NC(=O)[C@H](C)NC(=O)[C@@H](NC(=O)[C@H](Cc2ccc(O)cc2)NC(=O)[C@@H](NC(=O)/C(C)=C/C)C(C)C)[C@@H](C)OC(=O)[C@H](CCCc2ccc(O)cc2)NC(=O)[C@@H](CCC(=O)O)NC1=O,-3,1,22*,9,-1
COc1ccc(-n2c(/C=C/c3ccc4c(c3)OCO4)nc3ccccc3c2=O)cc1,0,0,32*,-14,-1
Cc1ccc(N)cc1Cl,-3,0,2,11,5
O=C(O)[C@@H]1[C@@H](CO)[C@@H]2Cn3c(ccc(-c4ccncc4)c3=O)[C@H]1N2C(=O)C1CCCC1,7,-6,-79,4,-2
CCN1C(=O)C(=C/C=C/c2ccco2)C(=O)N(CC)C1=S,-14,9,21*,3,nt
O=C(Cc1ccccc1)N1CCCCN2[C@@H](CO)[C@H](c3ccc(-c4ccccc4)cc3)[C@@H]2C1,1,0,3,-59,-2
O=c1ccc2cc(O[C@@H]3O[C@H](CO)[C@@H](O)[C@H](O)[C@H]3O)c(O)cc2o1,3,154*,-76,nt,0
Cc1nc(Cl)sc1C(=O)Nc1ccc2ccccc2c1,2,-2,0,-31*,1
COc1ccc(NC(=O)c2c(C)nn(Cc3ccccc3Cl)c2Cl)cc1Cl,-2,1,1,1,1
CCOc1cccc(N2C(=O)/C(=C/c3ccco3)C(=O)NC2=S)c1,-71,8,36*,12,-3
COC(=O)C1C(O)C(C)C(O)C(C)/C=C\C=C(/C)C(=O)Nc2c(C)c(OC(C)=O)c3c(c2O)C(=O)C(C)=C2OCOC(=C23)/C(C)=C/C(C)(O)C(O)C(C)C1O (stereo not drawn),-7,4,6,-17*,0
CCN1[C@@H]2c3ccc(-c4ccc(OC)cc4)c(=O)n3C[C@H]1[C@H](CO)[C@H]2C(=O)OC,11,-1,-30,4,nt
COc1ccc(/C=C2/C(=O)N(Cc3ccco3)C(=O)N(C(C)C)C2=O)cc1,-34,11,25*,6,nt
CCOc1ccc(NC(=O)C2C3c4ccccc4C(c4ccccc43)C2C(=O)O)cc1 (stereo not drawn),3,-1,1,-34*,-3
CC12Cc3cn[nH]c3C=C1CCC1C2CCC2(C)C1CCC2(C)O (stereo not drawn),-2,-4,35*,-17,3
COc1ccc(OC(=O)N(C)C[C@H]2OCc3cnnn3CCCC(=O)N([C@@H](C)CO)C[C@H]2C)cc1,-4,-5,15*!,14,3
Cc1cccc(S(=O)(=O)N2[C@@H]3Cn4c(ccc(-c5cccc(F)c5)c4=O)[C@H]2[C@@H](C(=O)O)[C@@H]3CO)c1,nt,nt,nt,2,0
O=C(Cc1ccccn1)N1CCCCN2[C@@H](CO)[C@@H](c3ccc(-c4ccc(F)cc4)cc3)[C@@H]2C1,26,-4,0,-5,4
O=C(Cc1ccccc1)N1CCCCN2[C@H](C1)[C@@H](c1ccc(C#Cc3ccccc3)cc1)[C@@H]2CO,4,-2,-2,-8,2
SMILES,S100A4 MyoIIA,ERAP1 inh,SIRT5 inh,Ecoli rRNA inh,CFTR F508del cor
COc1cc([C@@H]2c3cc4c(cc3[C@@H](OC)[C@H]3COC(=O)[C@H]23)OCO4)cc(OC)c1O,-1,-3,nt,-16,9.3*
O=Cc1cn(CCCOc2ccccc2)c2ccccc12,0,-1,-3,-49*,nt
O=C1NC(=O)C(=Cc2ccc(N3CCOCC3)o2)C(=O)N1,1,11,10,26,9.2*
COc1ccc(C=C2C(=O)NC(=S)NC2=O)cc1OC,-4,37*,2,17,1
Cc1cccc(S(=O)(=O)N2[C@@H]3c4ccc(-c5ccncc5)c(=O)n4C[C@H]2[C@H](CO)[C@H]3C(=O)O)c1,-38,2,-33,2,-1
Cn1c(O)c(C(=Nc2ccccc2)SCc2ccccc2Cl)c(=O)n(C)c1=O,-7,0,-1,nt,-1
COc1ccc(OC(=O)N(C)C[C@H]2OCc3ccccc3-c3c(n(C)c4ccccc34)C(=O)N([C@@H](C)CO)C[C@H]2C)cc1,-55,0,4,2,3
CC(C)NC(=O)N1C[C@@H]2N[C@H](C1)C2c1ccccc1 (stereo partly drawn),nt,nt,nt,1,nt
COc1ccc(-c2cc(=O)c3c(OC)c(OC)c(OC)cc3o2)cc1,1,-3,2,-30*,-1
CC(C)(C#CC(=O)O)OOC(c1ccccc1)(c1ccccc1)c1ccccc1,-11,41*,2,-8,0
O=C1NC(=O)N(Cc2ccccc2)C(=O)/C1=C/C=C/c1ccco1,6,-4,-2,11,-5
C[C@@H]1O[C@@H](O[C@@H]2C=C3CCC4C(CC[C@]5(C)[C@@H](c6ccc(=O)oc6)CC[C@]45O)[C@@]3(C)CC2)[C@H](O)[C@H](O)[C@H]1O (stereo partly drawn),4,-5,-5,nt,6
CSC(=Nc1ccccc1)c1c(O)n(C)c(=O)n(C)c1=O,-13,2,19*,-45,nt
O=c1[nH]c(=S)[nH]c(O)c1N=Nc1ccc(SC(F)F)cc1,6,-4,-3,3,-1
CCOc1ccc2nc(N=Nc3c(O)[nH]c(=O)[nH]c3=O)sc2c1,1,0,-1,-20*,0
CCCCC/C(=N/O)c1c(C)[nH]c2ccccc12,2,-3,-2,-21*,1
O=C(O)[C@H]1[C@H](CO)[C@H]2Cn3c(ccc(-c4cncnc4)c3=O)[C@@H]1N2C(=O)NC1CCCC1,4,0,-18,2,-1
COC1C(C)OC(OC2CC(C)(O)Cc3cc4c(c(O)c32)C(=O)c2c(O)cc3c(c2C4=O)OC2OC3(C)C(O)C(N(C)C)C2O)C(OC)C1(C)OC (stereo not drawn),25,5,0,52,20*
O=C(NC[C@H]1CC[C@H]2[C@H](CN2Cc2cccnc2)O1)C1CC1,-20,-1,-9,nt,3
O=C(c1ccc(Cl)cc1)C1CCCN(Cc2cccc3cccnc23)C1 (stereo not drawn),-4,-2,2,-23*,3
